# Compound activity from PubChem BioAssay.
# Compounds with a hit are over-represented: about 6.8% of the library has one in this group of screens.
# HSF1 inh: HSF1 inhibition; NIH3T3-HGL HSE-luciferase, MG132-induced, luminescence 8 h; active compounds read low; activity change, negative = inhibition, % at 7.5 µM (by protocol); 300,000 tested, 0.77% active; AID 2098;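 active = more than half of replicate wells show activity change below -50%, luminescence cut by over half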;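 note: luciferase reports HSF-1 transcriptional activity via heat shock element; 0% = median of DMSO wells and -100% = zero luminescence signal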
# PHOSPHO1 inh: inhibitors of human PHOSPHO1 phosphatase | recombinant PHOSPHO1, absorbance phosphatase assay | inhibition, % at 13.3 µM | 290,000 tested, 1.1% active | AID 1565; in the data active = inhibition above about 60%
# Target sequence (Q8TCT1 whole entry, looked up): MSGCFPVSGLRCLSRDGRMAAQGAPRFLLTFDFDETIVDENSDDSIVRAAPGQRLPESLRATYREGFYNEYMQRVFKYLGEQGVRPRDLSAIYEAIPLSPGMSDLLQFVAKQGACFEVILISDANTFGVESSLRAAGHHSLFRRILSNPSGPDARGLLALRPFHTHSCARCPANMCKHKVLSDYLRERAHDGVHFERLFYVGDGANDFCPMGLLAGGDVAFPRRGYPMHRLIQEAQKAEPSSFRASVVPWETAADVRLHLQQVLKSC
# HCV core dimer: HCV core protein dimerization inhibition; TR-FRET GST/Flag-core106 dimerization, 1536-well; inhibition, % at 5 µM; 300,000 tested, 0.33% active;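 active = inhibition above the mean of all tested compounds plus 3 SD, set per screening campaign, cut at about 45% in these data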
#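 System: GST/Flag-tagged HCV core106 proteins. Incubation: compound-protein-antibody incubation 4 h at 22.5 °C. Technique: HTRF with 340 nm excitation, 617/671 nm emission. Medium: KF-containing HEPES buffer, pH 7.45, DTT, CHAPS, BSA. Read-out: inhibition (%) from 671 over 617 nm ratio. Also added: Eu(K)-anti-GST 90 ng/mL plus XL665-anti-Flag 1 µg/mL.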
# AI-2 QS modul: modulates the Vibrio harveyi AI-2 quorum sensing system. Vibrio harveyi JMH597 AI-2 luminescence/OD600 ratio, 9 h; active compounds read low; strain lacks LuxN and CqsS sensors; 0 = neutral-control median. activity change, % at 7.5 µM. 300,000 tested, 0.4% active. AID 2094; in the data active = activity change below about -75%, passing the limit was not always enough;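 note: luminescence divided by OD600 gain over 9 h not by final OD600 alone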
# ALR inh: blocks human ALR sulfhydryl oxidase activity; P55789; purified ALR, DTT oxidation, H2O2 HRP-luminol luminescence; inhibition, % (concentration not given with the values); 290,000 tested, 3.8% active; AID 485317;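 active = mean replicate inhibition above about 79%, with every replicate also reaching it, limit read from the data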
# Target sequence (P55789 whole entry, looked up): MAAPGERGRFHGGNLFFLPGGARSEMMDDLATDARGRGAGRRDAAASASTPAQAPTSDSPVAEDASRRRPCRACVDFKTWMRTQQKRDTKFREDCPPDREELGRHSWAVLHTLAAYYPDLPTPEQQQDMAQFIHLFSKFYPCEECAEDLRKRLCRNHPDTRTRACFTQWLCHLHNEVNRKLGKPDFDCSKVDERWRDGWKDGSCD
# HSF-1 act: increases HSF-1 driven luciferase reporter signal; 300,000 tested, 1.7% active; activation, % at 9 µM; AID 504408; NIH3T3-HGL HSF-1 luciferase reporter, MG132, 8 h; 100% = twice DMSO control signal;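 active = mean replicate activation of at least 50% with a set share of replicates each reaching 50%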;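 note: 0% = median of the neutral control wells and 100% = twice that signal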
# The depositor's hits bear a star; ? = inconclusive; · = not tested or not shown.
SMILES,HSF1 inh,PHOSPHO1 inh,HCV core dimer,AI-2 QS modul,ALR inh,HSF-1 act
COc1ccc(/C=N/NC(=O)c2nn(-c3ccc(Cl)cc3)c(=O)c3c(N)scc23)cc1,6.5,99.7*,39.7,12.0,28.6,36.1
Cc1c(C(=O)c2ccc(N(C)C)cc2)c2ccccn2c1CCC#N,3.1,55.9,3.8,4.2,98.2*,29.4
CC(=O)NS(=O)(=O)c1cccnc1Nc1ccc(Cl)c(Cl)c1,-1.0,7.8,2.9,23.4,97.9*,-6.5
O=C(Cc1cccs1)NCCc1ccc(Cl)cc1,4.1,14.7,1.8,20.9,-13.8,10.2
O=C(CN1CCN(c2ccc(O)cc2)CC1)Nc1ccc(S(=O)(=O)N2CCCC2)cc1,·,·,·,·,88.0*,·
Cc1ccc(-c2csc3ncnc(OCC(=O)NC(=O)NCc4ccco4)c23)cc1,-10.2,29.6,48.9*,6.3,1.6,-26.3
CCOc1ccccc1NC(=O)NCCN1CCCCC1,0.6,39.0,3.1,16.1,-15.5,5.8
O=C(Nc1ccccc1C(=O)O)c1cccc(N2C(=O)c3ccccc3C2=O)c1,-5.3,12.0,-3.3,37.5,10.2,10.6
Cc1n[nH]c(=S)c2nn(-c3ccccc3)c(C)c12,0.1,16.2,·,18.5,·,9.5
CN(Cc1ccccc1)C(=O)CCCn1c(=O)c2cccn2c2cccnc21,-1.8,-3.7,9.2,18.8,10.6,-0.5
COc1ccc(C(=O)N/C(=C\c2cccs2)c2nc3ccccc3[nH]2)cc1OC,-60.4*,-5.7,-25.7,10.7,-2.0,-69.6
COc1ccc(Cc2c(O)nc(SCC(=O)NC(C)(C)C)[nH]c2=O)cc1,-0.5,32.2,-3.5,7.4,84.4*,-9.5
CCOC(=O)CSC1=NC(=O)/C(=C\c2ccc(Cl)cc2)S1,30.1,26.1,-0.2,34.2,98.6*,?
Cc1nc(SCC(=O)c2ccc(Cl)cc2)c([N+](=O)[O-])[nH]1,3.6,22.9,1.2,7.1,98.7*,5.5
N#CC1=C2SCC(O)(c3ccccc3)N2C(=O)CC1c1cccs1 (stereo unspecified),·,13.5,1.4,·,·,·
CCn1c(CNc2ccc(Cl)cc2)nnc1SCCN1CCCCC1,1.7,5.7,-4.9,20.5,98.0*,-3.1
COc1cc(/C=N/Nc2ccnc(=O)[nH]2)ccc1O,-0.2,15.3,·,43.9,98.1*,-12.4
CC(=O)/C(=N\Nc1ccccc1Cl)Sc1cccc2cccnc12,130.5,1.7,8.5,13.9,1.5,143.0*
CC1CCCCN1CC(O)COCc1ccc(Cl)cc1 (stereo unspecified),-9.0,14.6,-0.4,8.7,9.7,8.7
Cc1ccc(CS/C(Nc2ccccc2C)=C(\C#N)C(=O)NCc2ccco2)c(C)c1,6.7,21.0,-4.1,21.4,99.2*,9.7
COc1cc2c(cc1OC)N1C(=O)CC(OCC(=O)O)C3C4CC5(CCN5C(=O)C4=O)C2C31 (stereo unspecified),9.4,8.0,-1.3,19.6,-7.4,22.6
Cc1noc(NS(=O)(=O)c2ccc(NC(=O)c3cnc4n(c3=O)CCS4)cc2)c1C,-3.2,2.5,-3.1,10.0,98.7*,-0.1
C/C=C/C(=O)Nc1cccc(C2=NOC3(C2)C[C@@H](C(N)=O)N(C(=O)C(c2ccccc2)c2ccccc2)C3)c1 (stereo partly specified),-3.3,22.1,15.1,15.6,·,-3.8
COCCn1c(=NC(=O)CSC(C)=O)sc2cc(OC)ccc21,-9.2,25.6,0.4,5.4,97.7*,-10.3
O=C(NC1CCCCCC1)C1CCN(S(=O)(=O)c2cnc[nH]2)CC1,0.1,-13.4,-2.3,20.4,-5.4,2.1
SMILES,HSF1 inh,PHOSPHO1 inh,HCV core dimer,AI-2 QS modul,ALR inh,HSF-1 act
O=C(/C=C/c1ccc(Br)cc1)NC1CCCCCC1,8.7,26.7,102.0*,17.8,3.0,16.7
COc1ccc(CC(=O)Nc2ccc(S(=O)(=O)N3CCC(C)CC3)cc2)c(OC)c1,·,·,·,·,-5.5,·
O=C(O)c1cc(S(=O)(=O)N2CCCCC2)ccc1N1CCCCC1,·,·,·,·,-1.0,·
Cc1cc(SCC(=O)N/N=C/c2ccc(C(=O)O)cc2)nc2ccccc12,4.8,18.4,0.2,4.0,99.3*,4.9
O=C1NC(=O)/C(=C\c2cn(CC(=O)N3CCOCC3)c3ccccc23)S1,-0.1,21.7,-16.0,24.4,·,-5.0
Cc1ccc(C(=O)N/N=C/c2ccc([N+](=O)[O-])s2)cc1,-69.5*,25.8,-4.3,50.6,-10.2,-72.2
O=C(COc1ccc(Cl)cc1)NCCN1CCCCC1,-55.5*,4.7,2.2,6.1,2.2,-63.9
COc1ccc(C(=O)NCCCNC(=O)c2cccnc2)cc1Br,0.4,16.2,4.5,-1.2,0.8,8.9
Cc1cccc(NC(=O)c2cc(-c3cc(Cl)ccc3O)n[nH]2)c1,10.1,29.2,-0.3,-0.9,-7.3,4.2
CCOc1cc(/C=C2\NC(=O)NC2=O)ccc1OC(C)C(=O)O (stereo unspecified),-4.2,·,-7.5,11.2,1.4,-15.2
O=C(Nn1c(O)c(C=C2N=c3ccccc3=N2)sc1=S)c1cccc(Cl)c1,-7.4,86.0*,-11.0,19.4,10.3,11.6
CC(=O)/C(=N\Nc1ccccc1)Sc1cccc2cccnc12,166.7,-21.1,4.8,7.9,6.2,187.0*
O=C(O)c1ccc(NC(=S)Nc2ccccc2)cc1,-16.2,15.0,-9.4,18.3,98.8*,-20.4
O=C(NCCN1CCOCC1)c1cc2ccccc2o1,24.9,16.0,-4.1,20.1,·,61.3*
O=C(CSc1ccc(Cl)cc1)c1ccco1,5.5,10.7,48.8*,23.2,43.3,-6.7
CN(CC(=O)Nc1ccc(Cl)c(C(F)(F)F)c1)C(=O)C1(c2ccccc2)CC1,5.4,·,-4.9,1.0,·,1.4
CCc1ccnc(NS(=O)(=O)c2ccc3c(c2)CCO3)c1,-2.8,-5.9,-0.7,21.9,2.3,-10.4
O=C(Nc1ccc([N+](=O)[O-])cn1)c1cccnc1,-5.1,8.5,-5.1,4.5,·,5.5
CCc1nnc(NC(=O)CSC(=S)N2CCOCC2)s1,4.2,38.3,-0.7,11.6,-7.2,3.2
COc1ccc(-c2nnc(-c3cccs3)o2)cc1OC,38.7,9.7,5.9,-2.0,·,59.7*
CCN(CC)CCN(Cc1cc2cc3c(cc2[nH]c1=O)OCCO3)C(=S)NC,5.9,39.1,-0.2,24.4,-11.0,13.8
Cc1nn(-c2ccccc2)c(C)c1-c1cc(C(=O)N/N=C/c2ccc(O)cc2)[nH]n1,-4.8,28.5,1.7,14.6,96.8*,-6.0
COc1cccc(/C=C2\SC(=S)N(CCCC(=O)N3CCCCC3)C2=O)c1,23.1,-12.6,10.6,12.6,-7.8,55.5*
Oc1ccc(/C=N/n2c(-c3ccco3)csc2=Nc2cccnc2)c(O)c1,-9.8,16.8,2.1,13.3,30.2,-0.1
O=C(O)CSc1cccc[n+]1[O-],0.3,-2.3,-2.4,7.2,1.3,10.0
